Measurements from ChEMBL document CHEMBL2069177, “A prospective cross-screening study on G-protein-coupled receptors: lessons learned in virtual compound library design” (J Med Chem, 2012).

Columns and labels:
[1] = target: Adenosine receptor A2a (Homo sapiens, UniProt P29274); experiment: Displacement of [3H]ZM241385 from human AA2AR expressed in HEK293T cells after 2 hrs by liquid scintillation counter; format: cell-based, HEK-293T
Method in brief: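 Membranes of HEK293T cells stably expressing AA2AR (40 µg protein) incubated with 1.7 nM (final) [3H]ZM241385 in 50 mM Tris·HCl pH 7.4, 2 h at 25 °C with shaking. Nonspecific binding defined with 100 µM CGS21680. Filtered over GF/B, washed three times with ice-cold buffer. Compounds giving ≥50% inhibition at 10 µM went to concentration-response curves. pKi values, n=3 in duplicate.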

[2] = target: Beta-2 adrenergic receptor (Homo sapiens, UniProt P07550); experiment: Displacement of [3H]dihydroalprenolol from human ADRB2 expressed in HEK293T cells after 1 hr by liquid scintillation counter; format: cell-based, HEK-293T
Chain of Beta-2 adrenergic receptor (P07550 whole entry): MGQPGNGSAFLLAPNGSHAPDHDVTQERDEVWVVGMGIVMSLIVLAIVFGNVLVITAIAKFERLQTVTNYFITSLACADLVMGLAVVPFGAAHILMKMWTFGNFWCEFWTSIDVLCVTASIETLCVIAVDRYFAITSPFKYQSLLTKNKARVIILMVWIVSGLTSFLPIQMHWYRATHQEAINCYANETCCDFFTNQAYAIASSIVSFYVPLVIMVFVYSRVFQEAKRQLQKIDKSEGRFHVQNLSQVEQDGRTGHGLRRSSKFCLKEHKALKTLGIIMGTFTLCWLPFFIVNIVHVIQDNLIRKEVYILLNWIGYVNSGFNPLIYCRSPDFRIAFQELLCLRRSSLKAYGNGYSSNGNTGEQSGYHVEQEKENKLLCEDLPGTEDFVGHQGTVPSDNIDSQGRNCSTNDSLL
Method in brief: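 HEK293T cells transiently transfected with ADRB2 using PEI, harvested 48 h later for membranes. Membranes incubated at room temperature for 1 h with 1 nM [3H]-dihydroalprenolol in HEPES pH 7.4 with CaCl2, MgCl2, NaCl and 0.5% BSA. Filtered on GF/C presoaked in PEI, washed with ice-cold buffer plus 500 mM NaCl. Compounds giving ≥50% inhibition at 10 µM went to concentration-response curves. Ki by nonlinear regression, n=3 in triplicate.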

[3] = target: Sphingosine 1-phosphate receptor 1 (Homo sapiens, UniProt P21453); experiment: Induction of beta-arrestin2 recruitment to human S1PR1 expressed in CHOK1 cells after 2 hrs by beta-galactosidase assay; format: cell-based, CHO-K1
Chain of Sphingosine 1-phosphate receptor 1 (P21453 whole entry, the tested form may be a part): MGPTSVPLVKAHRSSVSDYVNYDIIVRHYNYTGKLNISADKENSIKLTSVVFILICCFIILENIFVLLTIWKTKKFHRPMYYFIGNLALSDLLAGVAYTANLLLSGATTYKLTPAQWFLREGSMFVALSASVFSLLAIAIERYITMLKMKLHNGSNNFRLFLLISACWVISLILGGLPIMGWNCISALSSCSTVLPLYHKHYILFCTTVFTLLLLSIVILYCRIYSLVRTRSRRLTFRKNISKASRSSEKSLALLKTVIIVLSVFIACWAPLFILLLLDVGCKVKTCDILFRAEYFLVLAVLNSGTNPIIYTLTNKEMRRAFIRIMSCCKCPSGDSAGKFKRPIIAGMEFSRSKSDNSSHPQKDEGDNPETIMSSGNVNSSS
Method in brief: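 PathHunter enzyme-fragment-complementation CHO-K1 S1PR1 β-arrestin cells seeded at 10,000/well in OPTI-MEM and held overnight at 37 °C. Compound added for 2 h at 37 °C, then 1 h at room temperature. Lysed with detection reagent and read by chemiluminescence after 2 h dark. Recruitment referenced to AUY954 (1 µM). Hits with ≥30% recruitment went to dose-response. pEC50, n=1 in triplicate.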

Chain of Adenosine receptor A2a (P29274 whole entry): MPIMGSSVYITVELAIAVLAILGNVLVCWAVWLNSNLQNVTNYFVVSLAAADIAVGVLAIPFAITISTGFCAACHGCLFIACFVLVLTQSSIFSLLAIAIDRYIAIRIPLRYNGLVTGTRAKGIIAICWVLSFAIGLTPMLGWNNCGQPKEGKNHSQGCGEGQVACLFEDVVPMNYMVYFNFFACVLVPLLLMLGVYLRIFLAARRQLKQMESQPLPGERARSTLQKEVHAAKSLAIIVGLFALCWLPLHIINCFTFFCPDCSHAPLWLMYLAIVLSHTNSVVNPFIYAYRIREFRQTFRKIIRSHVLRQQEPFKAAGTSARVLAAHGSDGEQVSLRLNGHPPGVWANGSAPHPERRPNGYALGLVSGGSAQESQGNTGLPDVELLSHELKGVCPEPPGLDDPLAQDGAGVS

| Ki [1] [µM] | Compound | further results |
| --- | --- | --- |
| 3.98 | N=C(NC(=O)C(Cc1ccccc1)N1C(=O)c2ccccc2C1=O)Nc1nc2ccccc2o1 (configuration not stated) |  |
| 1 | N#CCSc1nc2cc(C(=O)N3CCC(C(N)=O)CC3)ccc2c2nc3ccccc3n12 |  |
| 5.01 | O=C(CCN1C(=O)c2ccccc2C1=O)Nc1nc2ccccc2s1 |  |
| 1.26 | CCOC(=O)c1nc[nH]c1/N=N/c1c(O)ccc2ccccc12 |  |
| 3.98 | Cc1ccc2[nH]c3nc(SCC(=O)Nc4ncc(C)s4)nnc3c2c1 |  |
| 2.51 | Cc1nc2[nH]c3ccccc3n2c(=O)c1CCOC(=O)C1CCCCC1 |  |
| 2.51 | CC1CCN(C(=O)c2ccc3c(=O)[nH]c4c(-c5ccccc5)nnn4c3c2)CC1 |  |
| 0.631 | COCC1=CC(O)N=C(Nc2nc(C)c3ccccc3n2)N1 (configuration not stated) |  |
| 5.01 | N#C/C(=N\Nc1ccc(S(N)(=O)=O)cc1)c1nc2ccccc2[nH]1 |  |
| 5.01 | O=C1c2ccccc2C(=O)c2cc(OCC(O)CN3CCCCC3)ccc21 (configuration not stated) |  |

Continued, molecule first:

| Compound | Ki [1] [µM] | further results |
| --- | --- | --- |
| COc1cc(/C=N/Nc2ncnc3sc4c(c23)CCCC4)ccc1O | 5.01 |  |
| Cc1ccc(C(C)C)c(OCC(O)CN2CCN(CCO)CC2)c1 (configuration not stated) |  | Ki [2]: 39.8 µM |
| CC(=O)c1c(CSc2ccccc2)oc2ccc(O)c(CN(C)C)c12 |  | Ki [2]: 39.8 µM |
| O=C1Cc2ccccc2Sc2c(OCCN3CCCCC3)cccc21 |  | Ki [2]: 794 µM |
| Cc1ccc(C)c(OCC(O)CNC2CCCC2)c1 (configuration not stated) |  | Ki [2]: 2 µM |
| Cc1cc(NC(=O)CSc2nc3ccccc3c3nc4ccccc4n23)n[nH]1 | 0.631 |  |
| Cc1n[nH]c(C)c1S(=O)(=O)N1CCC(C(=O)Nc2nc3c(C)cccc3s2)CC1 | 1 |  |
| Nc1ccc(C(=O)Nc2ccc(O)c(-c3nc4ccccc4[nH]3)c2)cc1 | 1.58 |  |
| Cc1cccc2sc(NC(=O)CNS(=O)(=O)c3cccs3)nc12 | 1.58 |  |
| N/C(=N\C(=O)CN1C(=O)C2CCCCC2C1=O)Nc1nc2ccccc2s1 (configuration not stated) | 5.01 |  |
| CC1=C(C(=O)Nc2nc3ccccc3s2)C(c2ccco2)C(C#N)=C(SCC(N)=O)N1 (configuration not stated) | 6.31 |  |
| Cc1ccc(C(C)C)c(OCC(O)CN2CCCCC2)c1 (configuration not stated) |  | Ki [2]: 0.794 µM |
| Cc1nc2ccc(O)c(CN(C)C)c2[nH]1 |  | Ki [2]: 25.1 µM |
| O=C(Nc1nc2ccc(-c3nc4ccccc4[nH]3)cc2s1)C1CCCCC1 |  | EC50 [3]: 20 µM |
| CC(=O)N1CCc2cc(Br)cc(S(=O)(=O)N3CCC(O)(c4cccc(C(F)(F)F)c4)CC3)c21 |  | EC50 [3]: 31.6 µM |
| Cc1ccc(S(=O)(=O)Nc2nc3n(n2)C(c2ccccc2)C=C(c2ccccc2)N3)cc1 (configuration not stated) |  | EC50 [3]: 50.1 µM |
| CCCc1nn(C)c2c(=O)[nH]c(-c3cc(S(=O)(=O)N4CCN(C)CC4)ccc3OCC)nc12 [SILDENAFIL] | 0.2 |  |
